Measurements taken from ChEMBL document CHEMBL1154899, “Synthesis and biological evaluation of caffeic acid 3,4-dihydroxyphenethyl ester” (J Nat Prod, 2010).
Values after ≈ are worked out from the molar mass of the structure shown.

Columns and labels:
Type in all cases: functional
CAKI-1 = test: Antiproliferative activity against human Caki1 cells by SRB assay
HCT-15 = test: Antiproliferative activity against human HCT15 cells assessed as cell growth at 5 uM by SRB assay; settings: read-out: Activity
SF-268 [1] = test: Antiproliferative activity against human SF268 cells assessed as cell growth at 0.5 uM by SRB assay; settings: read-out: Activity
MDA-MB-231 = test: Antiproliferative activity against human MDA-MB-231 cells by SRB assay
[2] = tested on: Radical scavenging activity; test: Antioxidant activity assessed as DPPH radical scavenging activity after 20 mins
Procedure, shortened: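 Test solution at several concentrations (100 µL) mixed with 900 µL of 0.04 mg/mL DPPH in methanol, held 20 min at room temperature, absorbance read at 517 nm. Inhibition % = [(Ac − As)/Ac] × 100, with a blank holding 100 µL methanol in place of sample. Inhibition plotted against concentration; EC50 (mean ± SD) from linear regression of three determinations.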

SW-620 = test: Antiproliferative activity against human SW620 cells assessed as cell growth at 500 uM by SRB assay; settings: read-out: Activity
NCI-H522 = test: Antiproliferative activity against human NCI-H522 cells assessed as cell growth at 0.5 uM by SRB assay; settings: read-out: Activity
SNB-75 = test: Antiproliferative activity against human SNB75 cells assessed as cell growth at 500 uM by SRB assay; settings: read-out: Activity
K562 = test: Antiproliferative activity against human K562 cells assessed as cell growth at […] by SRB assay; settings: read-out: Activity
UO-31 = test: Antiproliferative activity against human UO31 cells assessed as cell growth at 0.5 uM by SRB assay; settings: read-out: Activity
SF-268 [3] = test: Antiproliferative activity against human SF268 cells by SRB assay
HL-60(TB) = test: Antiproliferative activity against human HL-60(TB) cells assessed as cell growth at 50 uM by SRB assay; settings: read-out: Activity
NCI-H322M = test: Antiproliferative activity against human NCI-H322M cells by SRB assay
BT-549 = test: Antiproliferative activity against human BT549 cells by SRB assay
NCI-H460 [4] = test: Antiproliferative activity against human NCI-H460 cells assessed as cell growth at 5 uM by SRB assay; settings: read-out: Activity
COLO 205 [5] = test: Antiproliferative activity against human COLO205 cells by SRB assay
UACC-257 [6] = test: Antiproliferative activity against human UACC257 cells assessed as cell growth at 5 mM by SRB assay; settings: read-out: Activity
COLO 205 [7] = test: Antiproliferative activity against human COLO205 cells assessed as cell growth at 5 uM by SRB assay; settings: read-out: Activity
HOP-62 [8] = test: Antiproliferative activity against human HOP62 cells assessed as cell growth at 500 uM by SRB assay; settings: read-out: Activity
RXF 393 = test: Antiproliferative activity against human RXF393 cells assessed as cell growth at 50 uM by SRB assay; settings: read-out: Activity
MDA-MB-435 = test: Antiproliferative activity against human MDA-MB-435 cells assessed as cell growth at 5 mM by SRB assay; settings: read-out: Activity
T47D [9] = test: Antiproliferative activity against human T47D cells by SRB assay
SNB-19 [10] = test: Antiproliferative activity against human SNB19 cells assessed as cell growth at 5 uM by SRB assay; settings: read-out: Activity
CCRF-CEM = test: Antiproliferative activity against human CCRF-CEM cells assessed as cell growth at 5 uM by SRB assay; settings: read-out: Activity
HCC 2998 = test: Antiproliferative activity against human HCC2998 cells assessed as cell growth at 0.5 uM by SRB assay; settings: read-out: Activity
NCI-H226 = test: Antiproliferative activity against human NCI-H226 cells assessed as cell growth at 5 uM by SRB assay; settings: read-out: Activity
[11] = Antiproliferative activity against human Hs 578T cells assessed as cell growth at 50 uM by SRB assay; settings: read-out: Activity
UACC-257 [12] = test: Antiproliferative activity against human UACC257 cells assessed as cell growth at 500 uM by SRB assay; settings: read-out: Activity
NCI-H460 [13] = test: Antiproliferative activity against human NCI-H460 cells assessed as cell growth at 50 uM by SRB assay; settings: read-out: Activity
SF-539 = test: Antiproliferative activity against human SF539 cells by SRB assay
SR = test: Antiproliferative activity against human SR cells assessed as cell growth at 0.5 uM by SRB assay; settings: read-out: Activity
UACC-62 = test: Antiproliferative activity against human UACC62 cells assessed as cell growth at 5 uM by SRB assay; settings: read-out: Activity
KM12 = test: Antiproliferative activity against human KM12 cells by SRB assay
SNB-19 [14] = test: Antiproliferative activity against human SNB19 cells assessed as cell growth at 50 uM by SRB assay; settings: read-out: Activity
[15] = Antiproliferative activity against human Hs 578T cells by SRB assay
T47D [16] = test: Antiproliferative activity against human T47D cells assessed as cell growth at 0.5 uM by SRB assay; settings: read-out: Activity
HOP-62 [17] = test: Antiproliferative activity against human HOP62 cells assessed as cell growth at […] by SRB assay; settings: read-out: Activity
[18] = read-out: LC50 (the source's name)
[19] = read-out: pLC50 (the source's name) (converted)

SMILES: O=C(/C=C/c1ccc(O)c(O)c1)OCCc1ccc(O)c(O)c1
- GI50 (CAKI-1; read-out: GI50): 10.6 µM
- CC50 (CAKI-1; [18]): > 50 µM
- TGI (CAKI-1; read-out: TGI): > 50 µM
- GI50 (CAKI-1; read-out: pGI50 (converted)): 10.5 µM
- CC50 (CAKI-1; [19]): > 50.1 µM
- TGI (CAKI-1; read-out: pTGI): > 50.1 µM
- growth at 5 µM (HCT-15): 88%
- growth at 0.5 µM (SF-268 [1]): 94%
- GI50 (MDA-MB-231; read-out: GI50): 11.1 µM
- CC50 (MDA-MB-231; [18]): > 50 µM
- TGI (MDA-MB-231; read-out: TGI): > 50 µM
- GI50 (MDA-MB-231; read-out: pGI50 (converted)): 10.5 µM
- CC50 (MDA-MB-231; [19]): > 50.1 µM
- TGI (MDA-MB-231; read-out: pTGI): > 50.1 µM
- EC50 [2]: 4.7 µg/mL (≈ 14.9 µM)
- growth at 500 µM (SW-620): 64%
- growth at 0.5 µM (NCI-H522): 74%
- growth at 500 µM (SNB-75): 58%
- growth (K562): -8%
- growth at 0.5 µM (UO-31): 98%
- GI50 (SF-268 [3]; read-out: GI50): 6.93 µM
- CC50 (SF-268 [3]; [18]): > 50 µM
- TGI (SF-268 [3]; read-out: TGI): > 50 µM
- GI50 (SF-268 [3]; read-out: pGI50 (converted)): 6.61 µM
- CC50 (SF-268 [3]; [19]): > 50.1 µM
- TGI (SF-268 [3]; read-out: pTGI): > 50.1 µM
- growth at 50 µM (HL-60(TB)): 82%
- GI50 (NCI-H322M; read-out: GI50): 28.1 µM
- CC50 (NCI-H322M; [18]): > 50 µM
- TGI (NCI-H322M; read-out: TGI): > 50 µM
- GI50 (NCI-H322M; read-out: pGI50 (converted)): 28.2 µM
- CC50 (NCI-H322M; [19]): > 50.1 µM
- TGI (NCI-H322M; read-out: pTGI): > 50.1 µM
- GI50 (BT-549; read-out: GI50): 8.67 µM
- CC50 (BT-549; [18]): > 50 µM
- TGI (BT-549; read-out: TGI): > 50 µM
- GI50 (BT-549; read-out: pGI50 (converted)): 8.32 µM
- CC50 (BT-549; [19]): > 50.1 µM
- TGI (BT-549; read-out: pTGI): > 50.1 µM
- growth at 5 µM (NCI-H460 [4]): 92%
- GI50 (COLO 205 [5]; read-out: GI50): 18.8 µM
- CC50 (COLO 205 [5]; [18]): > 50 µM
- TGI (COLO 205 [5]; read-out: TGI): > 50 µM
- GI50 (COLO 205 [5]; read-out: pGI50 (converted)): 18.6 µM
- CC50 (COLO 205 [5]; [19]): > 50.1 µM
- TGI (COLO 205 [5]; read-out: pTGI): > 50.1 µM
- growth at 5000 µM (UACC-257 [6]): 18%
- growth at 5 µM (COLO 205 [7]): 94%
- growth at 500 µM (HOP-62 [8]): 95%
- growth at 50 µM (RXF 393): 135%
- growth at 5000 µM (MDA-MB-435): 17%
- GI50 (T47D [9]; read-out: GI50): 11.3 µM
- CC50 (T47D [9]; [18]): > 50 µM
- TGI (T47D [9]; read-out: TGI): > 50 µM
- GI50 (T47D [9]; read-out: pGI50 (converted)): 11.2 µM
- CC50 (T47D [9]; [19]): > 50.1 µM
- TGI (T47D [9]; read-out: pTGI): > 50.1 µM
- growth at 5 µM (SNB-19 [10]): 95%
- growth at 5 µM (CCRF-CEM): 99%
- growth at 0.5 µM (HCC 2998): 93%
- growth at 5 µM (NCI-H226): 99%
- growth at 50 µM [11]: 80%
- growth at 500 µM (UACC-257 [12]): 83%
- growth at 50 µM (NCI-H460 [13]): 100%
- GI50 (SF-539; read-out: GI50): 5.83 µM
- CC50 (SF-539; [18]): > 50 µM
- TGI (SF-539; read-out: TGI): 24.2 µM
- GI50 (SF-539; read-out: pGI50 (converted)): 5.89 µM
- CC50 (SF-539; [19]): > 50.1 µM
- TGI (SF-539; read-out: pTGI (converted)): 24 µM
- growth at 0.5 µM (SR): 92%
- growth at 5 µM (UACC-62): 94%
- GI50 (KM12; read-out: GI50): 7.92 µM
- CC50 (KM12; [18]): > 50 µM
- TGI (KM12; read-out: TGI): > 50 µM
- GI50 (KM12; read-out: pGI50 (converted)): 7.94 µM
- CC50 (KM12; [19]): > 50.1 µM
- TGI (KM12; read-out: pTGI): > 50.1 µM
- growth at 50 µM (SNB-19 [14]): 94%
- GI50 ([15]; read-out: GI50): 9.75 µM
- CC50 [15, 18]: > 50 µM
- TGI ([15]; read-out: TGI): > 50 µM
- GI50 ([15]; read-out: pGI50 (converted)): 9.77 µM
- CC50 [15, 19]: > 50.1 µM
- TGI ([15]; read-out: pTGI): > 50.1 µM
- growth at 0.5 µM (T47D [16]): 98%
- growth (HOP-62 [17]): 38%
